Measurements from publication PMC3900310 (Annals of Clinical and Translational Neurology, 2013).
Where two headings read alike, the source gives them in different places.

What was measured:
[1] = biological target: recombinant ROCK2 (Homo sapiens, UniProt O75116); assay: Recombinant ROCK2 radiometric enzyme assay; type: biochemical; settings: versus ATP (Fig. 1B)
[2] = biological target: recombinant ROCK1 (Homo sapiens, UniProt Q13464); assay: Recombinant ROCK1 radiometric enzyme assay; type: biochemical; settings: concentrations up to 10 μmol/L, recombinant enzyme system
recombinant ROCK1, sequence (Q13464 76-338 limits assumed): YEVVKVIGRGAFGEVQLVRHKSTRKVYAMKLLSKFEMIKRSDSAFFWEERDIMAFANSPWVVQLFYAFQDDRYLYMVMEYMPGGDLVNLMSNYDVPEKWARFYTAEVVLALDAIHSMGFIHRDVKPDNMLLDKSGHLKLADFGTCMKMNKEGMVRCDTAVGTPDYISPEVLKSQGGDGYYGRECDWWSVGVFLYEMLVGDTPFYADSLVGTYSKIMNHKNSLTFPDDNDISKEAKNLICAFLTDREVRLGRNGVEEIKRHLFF

[3] = Pharmacokinetic study: plasma and brain concentrations after oral gavage; type: in vivo, mice; settings: for AUC(0-t) / Cmax / k el: male, C57BL/6, mouse, po
Method in brief: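 Male mice received 100 or 200 mg/kg twice daily by orogastric gavage, five doses. Each time point, from just before the last dose, used a separate group (n = 5). Jugular blood went into K3 EDTA tubes and was spun at 1000 g for 3 min at 4°C. Brains were harvested after saline perfusion. Samples were stored at −80°C and assayed by high-resolution MS. Noncompartmental analysis used best-fit λz, plus one-compartment zero- or first-order models. Brain/plasma exposure was taken as the AUC ratio.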

[4] = system: cortical perfusion during dMCAO; assay: Distal middle cerebral artery occlusion; type: in vivo, mice; settings: 200 mg/kg 90 min before dMCAO, laser speckle flowmetry
Method in brief: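 Male mice (25–30 g) given test compound or vehicle (0.4% methylcellulose) by orogastric gavage. […] Mice were intubated, mechanically ventilated and femoral-artery catheterized for blood pressure and blood sampling. Cortical perfusion was imaged by laser speckle through intact skull. Per-pixel CBF was taken relative to preischemic baseline. Areas with residual CBF ≤20%, 21–30% and 31–40% were thresholded.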

[5] = Systemic physiological parameters; type: in vivo, mice; settings: 200 mg/kg
[6] = system: focal cerebral ischemia (transient fMCAO)
[7] = system: focal cerebral ischemia (permanent fMCAO)
[8] = system: ROCK2; settings: read-out: ROCK2 IC50; cited from earlier work
[9] = system: ROCK1; settings: read-out: ROCK1 IC50; cited from earlier work
[10] = healthy volunteers; ref Surface Logix, Brighton, MA; cited from earlier work
[11] = system: endothelial cells; settings: cited from earlier work
[12] = system: ROCK activity (MYPT1 phosphorylation); assay: MYPT1 Thr696 phosphorylation in brain and heart after systemic administration; type: in vivo, mice; settings: 10 mg/kg, intraperitoneal
[13] = plasma, one-compartment first-order kinetic absorption model, 100 mg/kg
[14] = aged (12 months) mice, 1 h postischemic onset, 200 mg/kg
[15] = diabetic (db/db) mice, 1 h postischemic onset, 200 mg/kg
[16] = dose response, 24 h preischemic onset, 100 mg/kg every 12 h
[17] = dose response, 24 h preischemic onset, 200 mg/kg every 12 h
[18] = dose response, 24 h preischemic onset, 300 mg/kg every 12 h
[19] = female mice, 1 h postischemic onset, 200 mg/kg
[20] = therapeutic window, 1 h postischemic onset, 200 mg/kg
[21] = therapeutic window, 3 h postischemic onset, 200 mg/kg
[22] = therapeutic window, 6 h postischemic onset, 200 mg/kg
[23] = permanent ischemia, 1 h postischemic onset, 200 mg/kg, sacrifice at 24 h

recombinant ROCK2, sequence (O75116 92-354 limits assumed): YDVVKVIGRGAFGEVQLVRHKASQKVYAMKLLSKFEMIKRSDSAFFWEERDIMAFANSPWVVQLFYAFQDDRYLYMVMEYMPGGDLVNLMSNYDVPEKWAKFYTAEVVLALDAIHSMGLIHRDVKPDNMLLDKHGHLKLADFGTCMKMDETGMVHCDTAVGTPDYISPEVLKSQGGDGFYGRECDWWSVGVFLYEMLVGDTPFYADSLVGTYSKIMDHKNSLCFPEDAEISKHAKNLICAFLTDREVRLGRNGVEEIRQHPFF

CC(C)NC(=O)COc1cccc(-c2nc(Nc3ccc4[nH]ncc4c3)c3ccccc3n2)c1 [KD025]
mode of ROCK2 inhibition [1]: competitive with ATP | effect on ROCK1 enzymatic activity [2]: little effect | λ2 (slope of the log-linear terminal phase) ([3]; brain, non-compartmental analysis, 100 mg/kg every 12 h, five doses, oral gavage): 0.31 1/h | A (absorption) ([3]; brain, one-compartment first-order kinetic absorption model, 100 mg/kg): 0.67 µg/mL | AUC(0-t) ([3]; brain, 100 mg/kg): 2280 ng·h/mL | Cmax ([3]; brain, 100 mg/kg): 540 ng/mL | k el ([3]; brain, 100 mg/kg): 8.89e-05 s⁻¹ | AUC(0-t) ([3]; plasma, 100 mg/kg): 42300 ng·h/mL | Cmax ([3]; plasma, 100 mg/kg): 7280 ng/mL | k el ([3]; plasma, 100 mg/kg): 5e-05 s⁻¹ | A (absorption) [3, 13]: 9.16 µg/mL | Ka (absorption rate constant) [3, 13]: 2.23 h⁻¹ | V [3, 13]: 11.90 L | area of perfusion defect versus vehicle [4]: significantly reduced | arterial blood pressure lower compared with vehicle [5]: 8% | HR ([5]; N = 5 mice, mean ± SEM): 618 ± 19 bpm | pCO2 ([5]; N = 5 mice, mean ± SEM): 29 ± 2 mmHg | pO2 ([5]; N = 5 mice, mean ± SEM): 135 ± 13 mmHg | BP ([5]; N = 5 mice, mean ± SEM, P = 0.06 versus vehicle): 77 ± 3 mmHg | pH ([5]; arterial, N = 5 mice, mean ± SEM): 7.36 ± 0.02 | tissue loss in the ipsilateral hemisphere versus vehicle ([6]; 200 mg/kg twice a day for 36 h starting 1 h after ischemia onset, measured 4 weeks after ischemia): significantly reduced | efficacy on infarct volume ([6]; 200 mg/kg, treatment started 6 h after ischemia onset): completely lost | infarct volume reduction ([6]; 200 mg/kg, treatment starting 1 h after onset of fMCAO): 34% | infarct volume reduction ([6]; 200 mg/kg, treatment starting 3 h after onset of fMCAO): 26% | adverse effects observed ([6]; 300 mg/kg dose level): increased incidence of vomiting and respiratory difficulties | infarct volume reduction ([6]; aged (12 months) male mice, 200 mg/kg starting 1 h after fMCAO): 34% | Mortality [6, 14]: 2/8 | Weight loss [6, 14]: 3.4 ± 0.6 g | Mortality [6, 15]: 0/8 | Weight loss [6, 15]: 3.8 ± 0.3 g | Mortality [6, 16]: 0/6 | Weight loss [6, 16]: 4.3 ± 0.6 g | Mortality [6, 17]: 1/8 | Weight loss [6, 17]: 3.5 ± 0.4 g | Mortality [6, 18]: 2/9 | Weight loss [6, 18]: 4.5 ± 0.5 g | infarct volume reduction ([6]; female mice, 200 mg/kg starting 1 h after fMCAO): 42% | Mortality [6, 19]: 0/9 | Weight loss [6, 19]: 3.5 ± 0.4 g | effect on infarct volume in combination with atorvastatin ([6]; mouse, in vivo): did not show an additive or synergistic effect | therapeutic window of efficacy ([6]; mouse, in vivo): at least 3 h | neurological deficits, 5-point scoring system ([6]; preischemic treatment, assessed at 48 h prior to sacrifice): ameliorated | Mortality [6, 20]: 1/9 | Weight loss [6, 20]: 5.7 ± 0.2 g | Mortality [6, 21]: 0/15 | Weight loss [6, 21]: 5.2 ± 0.2 g | Mortality [6, 22]: 1/8 | Weight loss [6, 22]: 5.6 ± 0.3 g | incidence of hemorrhagic transformation, semi-quantitative grading ([6]; transient fMCAO model (Fig. S1)): did not detect an increase | infarct volume reduction ([6]; type 2 diabetic db/db mice, 200 mg/kg starting 1 h after fMCAO): 32% | efficacy on infarct volume in permanent ischemia ([7]; 200 mg/kg starting 1 h after permanent fMCAO, infarct volume at 24 h): lost its efficacy | Mortality [7, 23]: 6/15 | Weight loss [7, 23]: 3.5 ± 0.3 g | IC50 [8]: […] | IC50 [9]: 24 µM | side effects in phase I study [10]: no major side effects | effect in endothelial migration assays [11]: […]

O=c1[nH]ccc2c(S(=O)(=O)N3CCCNCC3)cccc12 [hydroxyfasudil]
ROCK activity measured by MYPT1 phosphorylation, relative to effect of KD025 [12]: comparable
